Source: ChEMBL document CHEMBL1123449, “9,11-Epoxy-9-homo-14-oxaprosta-5-enoic acid derivatives. Novel inhibitors of fatty acid cyclooxygenase” (J Med Chem, 1986)

Key:
Homo sapiens [1] = species: Homo sapiens; experiment: In vitro inhibition of arachidonic acid induced platelet aggregation of human platelet-rich plasma; assay type: functional; settings: read-out: I50
Procedure, shortened: (§1)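 Aggregation of human platelet-rich plasma triggered with arachidonic acid at 800 μM. The method follows an earlier report, and the value is given as I50.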

Homo sapiens [2] = species: Homo sapiens; experiment: In vitro ability to inhibit adenosine diphosphate induced platelet aggregation (ADPIPA) of human platelet-rich plasma (PRP), and I50 value was reported from single determination.; assay type: functional, organism-based; settings: read-out: I50
Homo sapiens [3] = species: Homo sapiens; experiment: In vitro ability to inhibit adenosine diphosphate induced platelet aggregation (ADPIPA) of human platelet-rich plasma (PRP); assay type: functional; settings: read-out: I50
Homo sapiens [4] = species: Homo sapiens; experiment: In vitro ability to inhibit arachidonic acid induced platelet aggregation (AAIPA) of human platelet-rich plasma (PRP); assay type: functional; procedure, shortened: as §1
Homo sapiens [5] = species: Homo sapiens; experiment: In vitro ability to cause dose dependent inhibition of arachidonic acid (AA) conversion to PGE-2; assay type: functional; settings: read-out: I50
Procedure, shortened: (§2)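 Compound incubated with platelet lysate at several concentrations. Read-out is inhibition of arachidonic acid conversion to TXA2, measured as TXB2 production, and to PGE2. The value is given as I50.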

Homo sapiens [6] = species: Homo sapiens; experiment: In vitro ability to cause dose dependent inhibition of arachidonic acid (AA) conversion to thromboxane A2 (TXA2 ); assay type: functional; settings: read-out: I50; procedure, shortened: as §2

Structure (SMILES)	IC50 (Homo sapiens [1]; Homo sapiens, Plasma)	also measured
CCCCCCCO[C@@H]1C2CCC(O2)[C@@H]1C/C=C\CCCC(=O)O (stereo partly drawn)	340 µM	–
CCCCCCCO[C@H]1C2CCC(O2)[C@@H]1C/C=C\CCCC(=O)O (stereo partly drawn)	120 µM	–
CCCCCOCCC1C2CCC(O2)C1C/C=C\CCCC(=O)O (stereo not drawn)	105 µM	–
CCCCC[C@H](O)/C=C/[C@H]1C2CCC(O2)[C@@H]1C/C=C\CCCC(=O)O (stereo partly drawn)	0.3 µM	IC50 (Homo sapiens [2]): 1.6 µM
CCCCC[C@H](O)/C=C/[C@@H]1C2CCC(O2)[C@@H]1C/C=C\CCCC(=O)O (stereo partly drawn)	–	IC50 (Homo sapiens [3]): 300 µM
O=C(O)CCC/C=C\CC1C2CCC(O2)C1COCCCc1ccccc1 (stereo not drawn)	26 µM	–
O=C(O)CCCCC1CC2C3CCC(O3)C2CO1 (stereo not drawn)	> 1000 µM	–
O=C(O)CCC/C=C\CC1C2CCC(O2)C1COCC1CCCCC1 (stereo not drawn)	165 µM	–
CCCCCCOC(C)C1C2CCC(O2)C1CC=CCCCC(=O)O (stereo not drawn)	14 µM	–
CCCC[C@@H](O)/C=C/C1C2CCC(O2)C1C/C=C\CCCC(=O)O (stereo partly drawn)	–	AC50 (Homo sapiens [4]): 2.5 µM
CCCCCCOCC1C2CCC(O2)C1CCCCCCC(=O)O (stereo not drawn)	0.2 µM	–
CCCCCCOC[C@@H]1C2CCC(O2)[C@@H]1C/C=C\CCCC(=O)O (single isomer, unassigned; (-))	–	IC50 (Homo sapiens [1]): 38.5 µM
CCCCCCOC[C@@H]1C2CCC(O2)[C@H]1C/C=C\CCCC(=O)O (stereo in doubt; 1)	–	IC50 (Homo sapiens [5]; Homo sapiens): 3.8 µM; IC50 (Homo sapiens [5]): 6.3 µM; IC50 (Homo sapiens [6]): 6.3 µM; IC50 (Homo sapiens [1]): 0.5 µM; IC50 (Homo sapiens [3]): > 1000 µM
CCCCCCOC[C@@H]1C2CCC(O2)[C@H]1C/C=C\CCCC(=O)O (stereo in doubt; 9)	–	IC50 (Homo sapiens [1]): 25 µM
CCCCCCOC[C@@H]1C2CCC(O2)[C@@H]1C/C=C\CCCC(=O)O (stereo in doubt; 10)	–	IC50 (Homo sapiens [1]): 10 µM
CCCCCCOC[C@@H]1C2CCC(O2)[C@H]1C/C=C\CCCC(=O)O (stereo in doubt; 11)	–	IC50 (Homo sapiens [1]): 18 µM
CCCCCC(C)OCC1C2CCC(O2)C1C/C=C\CCCC(=O)O (stereo in doubt; form 1)	–	IC50 (Homo sapiens [1]): 23 µM
CCCCCC(C)OCC1C2CCC(O2)C1C/C=C\CCCC(=O)O (stereo in doubt; form 2)	–	IC50 (Homo sapiens [1]): 3.2 µM
CC(=O)Oc1ccccc1C(=O)O [ASPIRIN]	185 µM	–
COc1ccc2c(c1)c(CC(=O)O)c(C)n2C(=O)c1ccc(Cl)cc1 [INDOMETHACIN]	4 µM	–

The next lines start with results.

IC50 (Homo sapiens [1]; Homo sapiens, Plasma)	Structure (SMILES)	also measured
3.3 µM	CCC/C=C\COCC1C2CCC(O2)C1C/C=C\CCCC(=O)O (stereo not drawn)	–
0.3 µM	CCC/C=C/COCC1C2CCC(O2)C1C/C=C\CCCC(=O)O (stereo not drawn)	–
22 µM	COCC1C2CCC(O2)C1C/C=C\CCCC(=O)O (stereo not drawn)	–
0.5 µM	CC/C=C/CCOCC1C2CCC(O2)C1C/C=C\CCCC(=O)O (stereo not drawn)	–
0.2 µM	CCCC#CCOCC1C2CCC(O2)C1C/C=C\CCCC(=O)O (stereo not drawn)	–
32 µM	CCCCCCCCOCC1C2CCC(O2)C1C/C=C\CCCC(=O)O (stereo not drawn)	–
6 µM	C=CCOCC1C2CCC(O2)C1C/C=C\CCCC(=O)O (stereo not drawn)	–
7.4 µM	CCCCC(C)COCC1C2CCC(O2)C1C/C=C\CCCC(=O)O (stereo not drawn)	–
